# Compound activity (PubChem BioAssay)
# Rows were chosen to be rich in hits. Some 4.9% of all compounds tested hit in one or more screens of this group.
# NPY2 pot ag – human NPY-Y2 potentiation or agonism, primary screen; P49146; cells expressing NPY-Y2, potentiator/agonist read-out; activation, % at 3.6 µM; actives 0.45% (n = 220,000); in the data active = activation above about 27%;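 note: cells stimulated with NPY near EC25 plus isoproterenol at EC100; 0% = vehicle plus submaximal agonist and 100% = vehicle plus saturating agonist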
# Target sequence (P49146 whole entry, looked up): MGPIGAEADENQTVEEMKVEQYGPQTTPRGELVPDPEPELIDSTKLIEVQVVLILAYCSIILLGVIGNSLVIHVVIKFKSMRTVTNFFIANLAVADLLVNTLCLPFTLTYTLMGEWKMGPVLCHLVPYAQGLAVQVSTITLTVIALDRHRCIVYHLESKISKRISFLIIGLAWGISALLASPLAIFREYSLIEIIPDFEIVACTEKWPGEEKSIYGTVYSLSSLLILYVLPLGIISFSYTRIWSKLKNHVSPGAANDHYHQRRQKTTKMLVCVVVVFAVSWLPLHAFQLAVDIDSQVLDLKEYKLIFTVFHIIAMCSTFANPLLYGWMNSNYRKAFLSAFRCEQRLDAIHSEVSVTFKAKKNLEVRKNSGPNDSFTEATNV
# NPY Y1 blocker – antagonists of human neuropeptide Y receptor Y1. HEK293-CNG Y1 cells, membrane potential fluorescence; NPY at EC95, then isoproterenol. actives 1% (n = 200,000). inhibition, % at 3.6 µM;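 active = inhibition above the campaign mean inhibition of all tested compounds plus 3 SD, cut at about 20% in these data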;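 note: 0% = DMSO wells given NPY plus isoproterenol and 100% = isoproterenol alone without NPY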
#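 Test system – HEK293 Y1/CNG channel cell line · Also added – NPY agonist 25 nM, then isoproterenol 1 µM plus Ro 20-1724 25 µM · Compound dosing – one concentration, 3.6 µM, in 0.4% DMSO · Schedule – compound incubation 1 h at room temperature, readout 45 min post-stimulation · Technique – fluorescence, membrane potential probe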
# NPY-Y2 antag – antagonists of human neuropeptide Y receptor Y2; inhibition, % at 2.7 µM; AID 793; NPY-Y2 expressing cells, antagonist mode; P49146; actives 0.99% (n = 140,000); in the data active = inhibition above about 17%;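 note: 0% = vehicle with agonist challenge and 100% = reference antagonist with challenge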
# WT yeast gro inh – growth inhibition of WT yeast, mitochondrial fusion screen | mitochondrial fusion phenotypic screen, WT strain | inhibition, % at 10 µM | actives 2.1% (n = 190,000) | AID 1362; in the data active = inhibition above about 58%; tested in S. cerevisiae
# NPY1 pot ag – potentiates or activates human NPY-Y1 receptor; activation, % at 3.6 µM; NPY-Y1 expressing cells, potentiator/agonist activation; actives 0.37% (n = 220,000); in the data active = activation above about 33%, passing the limit was not always enough;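 note: cells stimulated with NPY at EC10 then isoproterenol at EC100; 0% = low agonist plus stimulus and 100% = saturating agonist plus stimulus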
# RAM network inh – inhibitors of the yeast RAM network; S. cerevisiae dse1pr::URA3 reporter, 5-FOA growth OD615, 2 d; analog-sensitive cbk1-as2 kinase mutant strain; inhibition, % at 50 µM; actives 1.8% (n = 190,000);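 active = inhibition above a set limit, 3 SD over mean compound inhibition, cut at about 8.4% in these data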;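 note: 0% = DMSO-only wells with no growth and 100% = 10 µM 1-NA-PP1 full growth; inhibition rescues growth on 5-FOA so higher OD means more RAM inhibition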
# * = called active by the depositor; nt = no result shown.
SMILES,NPY2 pot ag,NPY Y1 blocker,NPY-Y2 antag,WT yeast gro inh,NPY1 pot ag,RAM network inh
O=C(C1CCCN1S(=O)(=O)c1ccc(Cl)cc1)N1CCOCC1 (configuration not stated),11,2,2,-9,-1,2
COc1ccc(COCC(O)CN2CCOCC2)cc1OC (configuration not stated),79*,-12,-1,-11,54*,1
Cc1ccccc1C(=O)Nc1nnc(-c2ccc(F)cc2)o1,-7,0,4,70*,-7,2
COc1cccc(OCC(O)CN2CCN(c3ccccc3)CC2)c1 (configuration not stated),-17,nt,nt,nt,18,nt
COC(=O)Nc1ccc(OCC(=O)N2CCOCC2)cc1,8,2,0,-8,10,0
Cc1cccc(NCc2nc3ccccc3n2Cc2ccccc2)c1,6,1,3,75*,-6,2
CCOC(=O)C1CCN(c2ncnc3c2[nH]c2cccc(OC)c23)CC1,-2,-2,0,17,-20,0
O=C(COC(=O)c1ccc2[nH]c3c(c2c1)CCCC3)Nc1ccccc1Cl,10,5,nt,8,0,4
COc1ccc(-c2[nH]c(-c3cc(OC)c4c(c3)OCO4)nc2-c2ccccc2)cc1,20,-6,-4,63*,23,0
CCOC(=O)c1sc(NC(=O)CSc2nc(C)cc(-c3ccccc3)n2)c(C#N)c1C,-7,3,1,12,16,2
CC1=C/C(=N\NC(=S)NCCc2ccccc2)CC(C)(C)C1,-22,7,nt,70*,-10,6
c1ccc2nc(-c3nc4ccccc4[nH]3)ccc2c1,-20,2,6,13,-6,1
Cc1c(C(=O)Nc2ccc(C(=O)O)cc2)cnn1C,6,2,-2,11,11,0
COc1nc(SC)nc(Cl)c1Cc1ccc(OC(C)C)cc1,-11,8,12,59*,-20,-2
O=C(c1cc2c(s1)-c1ccccc1OC2)N1CCCC1,31*,4,4,64,42*,2
O=C1C2CC=C(Cl)CC2C(=O)N1c1ncn[nH]1 (configuration not stated),12,2,4,-13,7,0
COCCN=c1scc(-c2ccco2)n1/N=C/c1ccc(O)c(O)c1O,22,4,nt,-5,26,3
C=CCn1c(SCC(=O)Nc2sccc2C(N)=O)nc2sc(CC)cc2c1=O,1,-5,-2,2,9,8.5*
COC(=O)C1=C(C)Nc2[nH]c(=S)[nH]c(=O)c2C1c1ccc(OC)cc1 (configuration not stated),-11,0,nt,-13,0,3
CCN(CC)S(=O)(=O)c1ccc(-c2nnc(SCC(=O)c3ccc(OC)cc3)o2)cc1,9,0,2,3,4,6
O=C(CSCc1cnn(-c2ccccc2)c1-n1cccc1)NCc1ccc2c(c1)OCO2,-6,8,4,14,6,11*
COc1ccc(CNC(=O)C2CC(c3cccc(OC)c3)=NO2)cc1 (configuration not stated),-32,12,12,0,-28,-1
O=C(O)COc1ccc(NC(=O)c2cccs2)cc1,-7,6,0,-13,22,1
COc1ccc(OC)c(NS(=O)(=O)c2ccc(Cl)nc2)c1,3,1,2,31,8,1
Cc1c(C(=O)O)sc(S(=O)(=O)N2CCNCC2)c1C(=O)O,-3,nt,nt,nt,13,nt
SMILES,NPY2 pot ag,NPY Y1 blocker,NPY-Y2 antag,WT yeast gro inh,NPY1 pot ag,RAM network inh
O=C1C(Nc2ccc(O)cc2)=C/C(=N/S(=O)(=O)c2cccs2)c2ccccc21,68*,-21,nt,41,70*,11*
NNC(=O)C1=NOC2COC3(CCN(c4ncccn4)CC3)OCC12 (configuration not stated),-2,1,nt,-6,0,0
CC(=O)Nc1ccc(S(=O)(=O)NCC(=O)OCC(=O)N2CCc3ccccc32)cc1,-22,4,1,62*,-1,1
COc1ccc(-c2cc(C(=O)Nc3nc4ccccc4s3)c3ccccc3n2)cc1OC,-141,29*,27*,24,-160,3
CCCCCc1c(O)nc(SCCN(CC)CC)[nH]c1=O,-7,-2,nt,-8,13,0
Cc1ccc(CNC(=O)c2ccc(-n3cccc3)cc2)cc1,-14,7,nt,-2,-8,3
Cc1ccc(C)n1-c1sc2c(c1C#N)CCCC2,10,1,3,5,-28,10*
O=C(NCCc1ccccc1)N1c2ccccc2Sc2ccccc21,2,-1,5,-4,-5,9.8*
COc1ccc(C(=O)Oc2cccnc2)cc1,14,-1,2,5,-4,0
CN(CC(=O)N1CC(=O)N(CCc2ccccc2)C(=O)C1)S(=O)(=O)c1cccc2nsnc12,-13,-3,2,6,-20,2
OCCn1c(SC2CCCCC2)nc2ccccc21,-5,2,2,-13,-8,0
O=C(Nc1ccccc1N1CCOCC1)c1cccc(F)c1,-2,6,nt,76*,6,-1
Cc1cccc(-c2ncc(CN3CCCC(CO)(Cc4cccc(Cl)c4)C3)cn2)c1 (configuration not stated),-20,4,nt,63*,-3,2
CC1=CCC(C(=O)O)(C(=O)N/N=C/c2cccs2)C(c2ccc([N+](=O)[O-])cc2)C1 (configuration not stated),12,2,3,70*,-1,3
Nc1ccc2nn(-c3ccccc3)nc2c1,5,-4,nt,63*,16,0
COc1ccc(CCn2c(-c3ccc(C(C)(C)C)cc3)n[nH]c2=S)cc1OC,3,-1,nt,6,-21,8.7*
Cc1ccc(C2CC(c3cccs3)n3nc(N)nc3N2)cc1 (configuration not stated),12,22*,0,-2,2,2
O=C(CSc1nccn1-c1ccccc1)c1ccc(Br)cc1,-9,5,4,9,9,11*
COC(=O)[C@H](Cc1ccccc1)NC(=O)O[C@H]1C(=O)c2ccc(OC)cc2O[C@@H]1c1ccc2c(c1)OCO2,3,-6,0,62*,-14,4
CC(=O)Oc1c(C)cc(Cl)cc1C(=O)Nc1ccc([N+](=O)[O-])cc1Cl,25,16,20*,85*,-49,5
Cc1ccc(C(=O)CSc2ncnc3sc4c(c23)CCC(C)C4)cc1 (configuration not stated),-20,-2,2,-11,-5,8.6*
O=C(CCCn1c(SCC(=O)c2ccc(Cl)cc2)nc2ccccc2c1=O)NCc1ccco1,13,3,2,-9,15,8.5*
Fc1cccc(NC(=S)N2CCCCC2)c1,-5,-3,1,12,104*,0
